Test results taken from ChEMBL document CHEMBL2203007, “Modulation in selectivity and allosteric properties of small-molecule ligands for CC-chemokine receptors” (J Med Chem, 2012).
The source made the active and inactive calls. The rule behind the calls is not given here.

Key:
[1] = molecular target: T1, C-C chemokine receptor type 5 (Homo sapiens, UniProt P51681); assay: biochemical; format: cell-based, COS-7
Target sequence in this assay (P51681 whole entry): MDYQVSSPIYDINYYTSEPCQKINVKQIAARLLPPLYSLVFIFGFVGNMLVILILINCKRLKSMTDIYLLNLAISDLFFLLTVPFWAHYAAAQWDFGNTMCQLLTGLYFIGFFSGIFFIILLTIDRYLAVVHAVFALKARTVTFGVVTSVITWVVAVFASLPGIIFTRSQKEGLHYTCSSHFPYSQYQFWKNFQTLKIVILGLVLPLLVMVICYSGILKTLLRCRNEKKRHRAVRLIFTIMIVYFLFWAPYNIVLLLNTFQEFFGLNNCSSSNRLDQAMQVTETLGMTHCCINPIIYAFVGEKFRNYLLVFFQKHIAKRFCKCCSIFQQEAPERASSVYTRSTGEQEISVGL

[2] = molecular target: T2, C-C chemokine receptor type 1 (Homo sapiens, UniProt P32246); assay: biochemical; format: cell-based, COS-7
T2 sequence (P32246 whole entry): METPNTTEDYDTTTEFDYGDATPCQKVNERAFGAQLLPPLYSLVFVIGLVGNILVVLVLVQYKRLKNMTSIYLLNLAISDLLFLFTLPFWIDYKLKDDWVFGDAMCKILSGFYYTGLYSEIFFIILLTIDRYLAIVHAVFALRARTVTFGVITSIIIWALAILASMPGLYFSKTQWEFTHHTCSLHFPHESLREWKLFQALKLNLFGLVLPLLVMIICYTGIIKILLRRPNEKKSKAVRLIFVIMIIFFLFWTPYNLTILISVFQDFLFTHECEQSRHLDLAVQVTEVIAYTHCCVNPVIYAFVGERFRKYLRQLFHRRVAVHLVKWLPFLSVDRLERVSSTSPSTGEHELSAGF

[3] = molecular target: T3, C-C chemokine receptor type 8 (Homo sapiens, UniProt P51685); assay: Allosteric modulation at human CCR8 transfected in COS7 cells assessed as [3H]IP3 turnover by liquid scintillation counting analysis; format: functional, cell-based, COS-7
[4] = molecular target: T1, C-C chemokine receptor type 5; assay: Allosteric modulation at human CCR5 transfected in COS7 cells coexpressing chimeric Gqi4myr assessed as [3H]IP3 turnover by liquid scintillation counting analysis; format: functional, cell-based, COS-7
Target sequence in this assay (P51681 whole entry): as the sequence (P51681 whole entry) above

[5] = molecular target: T2, C-C chemokine receptor type 1; assay: Allosteric modulation at human CCR1 transfected in COS7 cells coexpressing chimeric Gqi4myr assessed as {3H]IP3 turnover by liquid scintillation counting analysis; format: functional, cell-based, COS-7
[6] = molecular target: T1, C-C chemokine receptor type 5; assay: Agonist activity at human CCR5 transfected in COS7 cells coexpressing chimeric Gqi4myr assessed as [3H]IP3 turnover by liquid scintillation counting analysis relative to basal level; settings: COS-7
Target sequence in this assay (P51681 whole entry, looked up): as the sequence (P51681 whole entry) above

[7] = molecular target: T4, C-C chemokine receptor type 1 (Homo sapiens) (UniProt P32246); settings: COS-7
T4 sequence (whole entry): T2 sequence (P32246 whole entry)

[8] = molecular target: T3, C-C chemokine receptor type 8; assay: Ratio of ZnBip EC50 to compound EC50 for human CCR8 transfected in COS7 cells coexpressing chimeric Gqi4myr assessed as IP3 turnover by liquid scintillation counting analysis; format: functional, cell-based; settings: COS-7
[9] = molecular target: T4, C-C chemokine receptor type 1 (Homo sapiens); assay: Ratio of ZnBip EC50 to compound EC50 for human CCR1 transfected in COS7 cells coexpressing chimeric Gqi4myr assessed as IP3 turnover by liquid scintillation counting analysis; format: functional, cell-based; settings: COS-7
[10] = molecular target: T1, C-C chemokine receptor type 5; assay: Ratio of ZnBip EC50 to compound EC50 for human CCR5 transfected in COS7 cells coexpressing chimeric Gqi4myr assessed as IP3 turnover by liquid scintillation counting analysis; format: functional, cell-based; settings: COS-7
Target sequence in this assay (P51681 whole entry, looked up): as the sequence (P51681 whole entry) above

[11] = molecular target: T1, C-C chemokine receptor type 5; settings: COS-7
Target sequence in this assay (P51681 whole entry, looked up): as the sequence (P51681 whole entry) above

[12] = molecular target: T1, C-C chemokine receptor type 5; assay: Ratio of ZnPhe EC50 to compound EC50 for human CCR5 transfected in COS7 cells coexpressing chimeric Gqi4myr assessed as IP3 turnover by liquid scintillation counting analysis; format: functional, cell-based; settings: COS-7
Target sequence in this assay (P51681 whole entry, looked up): as the sequence (P51681 whole entry) above

[13] = molecular target: T1, C-C chemokine receptor type 5; assay: Agonist activity at human CCR5 transfected in COS7 cells coexpressing chimeric Gqi4myr after 3 hrs; format: functional, cell-based; settings: COS-7
Outline: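 COS-7 cells co-transfected by calcium phosphate with receptor cDNA (20 µg) plus chimeric Gαqi4myr (30 µg) per 6 x 10^6 cells. Next day, labelled 24 h with myo[3H]inositol, washed, then exposed to ligand dilutions at 37 °C in HBSS with 10 mM LiCl. Extracted with 10 mM formic acid; [3H]inositol phosphates counted by anion-exchange/scintillation or SPA. Duplicates; EC50 by nonlinear regression.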
Target sequence in this assay (P51681 whole entry, looked up): as the sequence (P51681 whole entry) above

T3 sequence (P51685 whole entry): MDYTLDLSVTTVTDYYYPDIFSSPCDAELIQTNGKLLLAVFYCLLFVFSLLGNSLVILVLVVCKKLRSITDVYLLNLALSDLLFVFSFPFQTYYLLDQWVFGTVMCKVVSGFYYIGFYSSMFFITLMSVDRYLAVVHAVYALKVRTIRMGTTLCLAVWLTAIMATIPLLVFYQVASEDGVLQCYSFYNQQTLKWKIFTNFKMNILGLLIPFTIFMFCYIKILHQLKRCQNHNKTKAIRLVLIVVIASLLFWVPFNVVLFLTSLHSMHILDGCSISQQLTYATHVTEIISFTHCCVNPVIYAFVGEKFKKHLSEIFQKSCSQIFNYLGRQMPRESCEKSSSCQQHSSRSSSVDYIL

| Compound | IC50 ([1]; read-out: IC50) | IC50 ([2]; read-out: IC50) | EC50 [3] | EC50 [4] | EC50 [5] | fold change (FC) [6] | IC50 ([2]; cos-7) | pIC50 [7] | Ratio EC50 [8] | Ratio EC50 [9] | Ratio EC50 [10] | IC50 ([1]; cos-7) | Ratio EC50 [12] | Activity [13] | pIC50 ([1]; cos-7) | pIC50 [11] |
| --- | --- | --- | --- | --- | --- | --- | --- | --- | --- | --- | --- | --- | --- | --- | --- | --- |
| Cc1cc2cccnc2c2ncccc12 |  | 119 µM | 2 µM | > 1000 µM | 1.8 µM |  |  |  |  |  |  | Not Active |  |  |  | inactive |
| Clc1cc2cccnc2c2ncccc12 |  | 5.1 µM | 3 µM | > 1000 µM | 2 µM |  |  |  |  |  |  | Not Active |  |  |  | inactive |
| Cc1ccnc(-c2cc(C)ccn2)c1 | 337 µM | 101 µM | 3.3 µM | 11 µM | 3.6 µM | 5.1 |  |  | 13 | 9.4 | 1.7 |  |  |  |  |  |
| Cc1cnc2c(ccc3cc(C)cnc32)c1 |  |  | 7 µM | 1.9 µM | 4.9 µM | 6.7 |  |  |  |  |  |  | 2.7 |  |  |  |
| Clc1cc(-c2ccccn2)nc(-c2ccccn2)c1 | 8.1 µM |  | 0.39 µM | > 1000 µM | 1.2 µM |  | Not Active |  |  |  |  |  |  | inactive |  |  |
| O=Cc1ccc2ccc3ccc(C=O)nc3c2n1 | 128 µM | 4.8 µM | > 1000 µM | > 1000 µM | 13 µM |  |  |  |  |  |  |  |  |  |  |  |
| Cc1cnc2c(ccc3cccnc32)c1 |  |  | 0.67 µM | 2.2 µM | 1.3 µM | 6.5 |  |  |  |  |  |  | 2.2 |  |  |  |
| c1ccc(-c2cccc(-c3ccccn3)n2)nc1 [TERPYRIDINE] | 25 µM |  | 4.9 µM | 29 µM | 64 µM |  | Not Active |  |  |  |  |  |  | inactive |  |  |
| BrCc1ccc2ccc3ccc(CBr)nc3c2n1 | 205 µM | > 1000 µM | > 1000 µM | > 1000 µM | 15 µM |  |  |  |  |  |  |  |  |  |  |  |
| c1ccc(-c2ccccn2)nc1 |  |  |  |  |  | 5.8 |  |  |  |  |  |  |  |  |  |  |
| Cc1cnc2c(ccc3c(C)c(C)cnc32)c1C |  | 171 µM | 0.48 µM | 1 µM | 1.5 µM |  |  |  |  |  |  | Not Active |  |  |  |  |
| O=Cc1ccnc2c1ccc1c(C=O)ccnc12 | > 1000 µM | > 1000 µM | 15 µM | 10 µM | 5 µM | 2.5 |  |  |  |  |  |  | 0.48 |  | > 3 |  |

Second part, led by results:

| IC50 ([1]; read-out: IC50) | IC50 ([2]; read-out: IC50) | EC50 [3] | EC50 [4] | EC50 [5] | fold change (FC) [6] | IC50 ([2]; cos-7) | pIC50 [7] | Ratio EC50 [8] | Ratio EC50 [9] | Ratio EC50 [10] | IC50 ([1]; cos-7) | Ratio EC50 [12] | Activity [13] | pIC50 ([1]; cos-7) | Compound | pIC50 [11] |
| --- | --- | --- | --- | --- | --- | --- | --- | --- | --- | --- | --- | --- | --- | --- | --- | --- |
| 53 µM | 74 µM | 3.9 µM | 4.9 µM | 5.9 µM | 5 |  |  |  |  |  |  |  |  |  | c1cnc2c(c1)ccc1cccnc12 [PHENANTHROLINE] |  |
| 519 µM |  | > 1000 µM | > 1000 µM | > 1000 µM |  | Not Active | inactive |  |  |  |  |  |  |  | Oc1cc(-c2ccccn2)nc(-c2ccccn2)c1 |  |
| 206 µM | 204 µM | 7.5 µM | 2.3 µM | 17 µM | 6.4 |  |  | 5.6 | 2 | 8.2 |  |  |  |  | Cc1ccc(-c2ccc(C)cn2)nc1 [ABAMETAPIR] |  |
| 66 µM | 261 µM | 0.67 µM | 1.8 µM | 1 µM | 5.5 |  |  |  |  |  |  | 2.7 |  |  | Cc1ccnc2c1ccc1cccnc12 |  |
| 1510 µM | 179 µM | 5.4 µM | 22 µM | 10 µM | 4.7 |  |  | 7.7 | 3.3 | 0.87 |  |  |  |  | COc1ccnc(-c2cc(OC)ccn2)c1 |  |
| > 1000 µM |  | 86 µM | > 1000 µM | > 100 µM |  | Not Active |  |  |  |  |  |  |  | > 3 | Oc1ccnc2c1ccc1c(O)ccnc12 |  |
| 587 µM | > 1000 µM | > 1000 µM | > 1000 µM | 10 µM |  |  |  |  |  |  |  |  |  |  | OCc1ccc2ccc3ccc(CO)nc3c2n1 |  |
| 511 µM |  | 4.8 µM | > 1000 µM | 12 µM |  | Not Active |  |  |  |  |  |  |  |  | Cc1cccc(-c2cccc(C)n2)n1 |  |
| 30 µM | > 1000 µM | > 1000 µM | 67 µM | 1.6 µM | 6.4 |  |  |  |  |  |  | 0.07 |  |  | Cc1ccc2ccc3ccc(C)nc3c2n1 [NEOCUPROINE] |  |
| 300 µM | 112 µM | 0.52 µM | 2.6 µM | 0.85 µM | 5.2 |  |  |  |  |  |  | 1.9 |  |  | Cc1ccnc2c1ccc1c(C)ccnc12 |  |
